From ChEMBL document CHEMBL4825663 (J Med Chem, 2021)
One block for each compound: values may come before it. Activity calls are given as the source filed them. No cut-off for these calls is given here.

Tests used:
[1] = target: T1, Multidrug and toxin extrusion protein 1 (Homo sapiens, UniProt Q96FL8); test: Inhibition of human MATE1 assessed as reduction in intracellular probe substrate accumulation upto 100 uM by microplate scintillation counter analysis relative to control; assay type: cell-based
T1 sequence (Q96FL8 whole entry): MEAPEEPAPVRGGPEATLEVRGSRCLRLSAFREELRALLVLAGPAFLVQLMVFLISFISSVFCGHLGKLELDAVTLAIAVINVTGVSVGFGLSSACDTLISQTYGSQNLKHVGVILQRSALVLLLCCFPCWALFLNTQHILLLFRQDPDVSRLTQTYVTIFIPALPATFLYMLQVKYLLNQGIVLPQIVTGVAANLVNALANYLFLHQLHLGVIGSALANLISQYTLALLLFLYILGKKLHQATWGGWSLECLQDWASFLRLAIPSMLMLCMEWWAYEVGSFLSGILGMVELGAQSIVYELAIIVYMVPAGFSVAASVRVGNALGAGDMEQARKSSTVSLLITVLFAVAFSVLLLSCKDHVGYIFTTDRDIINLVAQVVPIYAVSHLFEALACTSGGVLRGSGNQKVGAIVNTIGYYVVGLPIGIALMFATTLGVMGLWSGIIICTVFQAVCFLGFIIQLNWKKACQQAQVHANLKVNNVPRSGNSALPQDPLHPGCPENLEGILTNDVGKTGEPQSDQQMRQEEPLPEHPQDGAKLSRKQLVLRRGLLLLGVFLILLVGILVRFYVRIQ
Summary of the method: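 Cellular uptake-inhibition assays used Chinese hamster ovary, HEK293 or MDCKII cells stably expressing the respective human SLC transporter, run alongside the corresponding control cells. Inhibitor was tested at concentrations up to 100 μM.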

[2] = Toxicity in Beagle dog assessed as enlargement of lymph nodes at >= 100 mg/kg, po and measured after 13 weeks; assay type: organism-based, Canis lupus familiaris; conditions: in vivo, 2184 h
[3] = Toxicity in Sprague-Dawley rat at 2000 mg/kg, po administered as single dose and measured upto 13 weeks; assay type: organism-based; conditions: in vivo, 2184 h
[4] = Toxicity in Beagle dog at 200 mg/kg, po administered as repeated dose and measured upto 13 weeks; assay type: organism-based, Canis lupus familiaris; conditions: in vivo, 2184 h
[5] = Toxicity in Sprague-Dawley rat at 200 mg/kg, po administered as repeated dose and measured upto 13 weeks; assay type: organism-based; conditions: in vivo, 2184 h
[6] = target: ATP-dependent translocase ABCB1 (Homo sapiens, UniProt P08183); test: Inhibition of P-gp in human Caco-2 cells assessed as reduction in paclitaxel efflux pre-incubated for 30 mins and measured after 120 mins by LC-MS/MS analysis; assay type: cell-based
Chain of ATP-dependent translocase ABCB1 (P08183 whole entry): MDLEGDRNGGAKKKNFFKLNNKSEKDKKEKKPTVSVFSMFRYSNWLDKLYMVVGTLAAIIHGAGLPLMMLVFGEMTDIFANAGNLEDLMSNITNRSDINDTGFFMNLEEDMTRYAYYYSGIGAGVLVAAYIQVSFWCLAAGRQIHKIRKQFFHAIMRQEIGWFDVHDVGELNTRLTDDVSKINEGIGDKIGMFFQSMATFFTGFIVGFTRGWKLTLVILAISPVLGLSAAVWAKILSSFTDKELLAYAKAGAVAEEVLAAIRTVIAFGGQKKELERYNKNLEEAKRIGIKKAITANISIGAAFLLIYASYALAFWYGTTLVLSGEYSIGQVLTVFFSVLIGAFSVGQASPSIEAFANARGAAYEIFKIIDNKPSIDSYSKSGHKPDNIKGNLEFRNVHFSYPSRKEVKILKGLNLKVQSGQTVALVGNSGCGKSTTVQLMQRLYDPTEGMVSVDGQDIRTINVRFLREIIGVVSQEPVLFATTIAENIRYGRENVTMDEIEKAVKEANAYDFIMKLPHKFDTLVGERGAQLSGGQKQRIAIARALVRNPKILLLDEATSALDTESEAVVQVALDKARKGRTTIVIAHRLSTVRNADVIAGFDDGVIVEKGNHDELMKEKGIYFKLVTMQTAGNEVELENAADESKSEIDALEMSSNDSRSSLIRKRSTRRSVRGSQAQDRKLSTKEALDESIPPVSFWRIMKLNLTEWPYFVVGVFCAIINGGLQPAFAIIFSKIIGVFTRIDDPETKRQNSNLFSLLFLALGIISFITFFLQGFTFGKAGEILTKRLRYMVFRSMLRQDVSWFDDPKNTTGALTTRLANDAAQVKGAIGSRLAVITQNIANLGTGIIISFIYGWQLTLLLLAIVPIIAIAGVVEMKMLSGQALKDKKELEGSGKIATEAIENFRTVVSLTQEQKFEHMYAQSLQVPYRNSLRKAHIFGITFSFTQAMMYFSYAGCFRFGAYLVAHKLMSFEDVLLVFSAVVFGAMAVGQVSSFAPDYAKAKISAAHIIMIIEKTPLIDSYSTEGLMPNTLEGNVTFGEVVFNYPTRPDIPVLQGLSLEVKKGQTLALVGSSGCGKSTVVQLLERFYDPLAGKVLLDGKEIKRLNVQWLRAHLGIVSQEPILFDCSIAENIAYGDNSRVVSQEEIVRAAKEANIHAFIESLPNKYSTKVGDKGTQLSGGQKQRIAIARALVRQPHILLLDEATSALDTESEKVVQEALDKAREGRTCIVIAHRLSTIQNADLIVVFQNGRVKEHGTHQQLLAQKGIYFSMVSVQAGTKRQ
Summary of the method: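 Bidirectional paclitaxel transport across Caco-2 monolayers with coadministered inhibitor. Apparent permeability was measured apical-to-basal (absorption) and basal-to-apical (efflux). IC50 was derived from these permeability data.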

[7] = target: ATP-binding cassette sub-family C member 3 (Homo sapiens, UniProt O15438); test: Inhibition of […]-stimulated MRP3 ATPase activity (unknown origin) in presence of GSH
Chain of ATP-binding cassette sub-family C member 3 (O15438 whole entry): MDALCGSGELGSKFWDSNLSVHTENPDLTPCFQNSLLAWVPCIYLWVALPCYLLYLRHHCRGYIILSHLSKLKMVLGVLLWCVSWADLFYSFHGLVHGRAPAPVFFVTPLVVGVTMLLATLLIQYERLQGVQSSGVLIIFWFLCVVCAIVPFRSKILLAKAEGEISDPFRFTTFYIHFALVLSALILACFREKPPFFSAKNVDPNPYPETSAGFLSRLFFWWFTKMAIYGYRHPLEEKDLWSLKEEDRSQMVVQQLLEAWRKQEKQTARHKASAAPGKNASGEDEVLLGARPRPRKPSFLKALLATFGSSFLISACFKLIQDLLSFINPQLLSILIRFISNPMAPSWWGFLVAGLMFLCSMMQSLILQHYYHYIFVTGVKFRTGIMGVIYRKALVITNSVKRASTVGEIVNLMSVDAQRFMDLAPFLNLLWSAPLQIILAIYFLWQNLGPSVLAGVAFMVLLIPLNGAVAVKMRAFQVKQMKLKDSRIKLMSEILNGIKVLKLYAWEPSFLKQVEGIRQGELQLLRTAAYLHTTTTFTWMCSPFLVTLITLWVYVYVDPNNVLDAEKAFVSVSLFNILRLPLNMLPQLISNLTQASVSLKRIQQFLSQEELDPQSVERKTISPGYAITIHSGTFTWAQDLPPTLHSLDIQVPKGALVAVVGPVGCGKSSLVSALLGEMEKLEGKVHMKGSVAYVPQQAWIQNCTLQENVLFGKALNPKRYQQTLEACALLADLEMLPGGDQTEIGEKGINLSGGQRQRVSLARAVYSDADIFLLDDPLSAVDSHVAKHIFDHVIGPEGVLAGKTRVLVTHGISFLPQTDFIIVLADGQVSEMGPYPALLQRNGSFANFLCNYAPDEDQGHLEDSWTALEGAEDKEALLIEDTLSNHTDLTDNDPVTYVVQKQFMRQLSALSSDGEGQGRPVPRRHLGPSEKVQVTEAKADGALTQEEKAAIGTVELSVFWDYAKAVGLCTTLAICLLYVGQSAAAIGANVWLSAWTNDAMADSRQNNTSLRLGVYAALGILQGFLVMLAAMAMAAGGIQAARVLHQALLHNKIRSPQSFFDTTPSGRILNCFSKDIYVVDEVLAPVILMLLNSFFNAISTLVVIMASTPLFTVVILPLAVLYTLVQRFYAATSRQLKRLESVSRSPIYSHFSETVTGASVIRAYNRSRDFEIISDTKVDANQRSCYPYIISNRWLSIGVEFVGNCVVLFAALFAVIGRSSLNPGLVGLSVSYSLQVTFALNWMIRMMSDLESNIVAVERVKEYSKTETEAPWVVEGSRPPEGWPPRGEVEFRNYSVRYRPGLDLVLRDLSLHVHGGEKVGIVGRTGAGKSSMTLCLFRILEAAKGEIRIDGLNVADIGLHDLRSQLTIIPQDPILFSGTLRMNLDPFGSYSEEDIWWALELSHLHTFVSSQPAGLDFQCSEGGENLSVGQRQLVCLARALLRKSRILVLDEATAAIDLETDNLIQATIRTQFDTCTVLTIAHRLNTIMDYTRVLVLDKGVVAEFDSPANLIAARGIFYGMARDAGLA

[8] = Cmax in human upto 360 mg, po administered as repeated dose for 5 consecutive days; assay type: ADME, organism-based; parameters: route oral, dose <=360; conditions: in vivo
[9] = Toxicity in athymic nude mouse xenografted with human NCI-H460 cells assessed as mortality at 18 to 24 mg/kg, iv administered every other day for 4 doses monitored for 48 days; assay type: organism-based; conditions: in vivo, 1152 h, dose 18-24 mg/kg, time 48 day
Summary of the method: (§1)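 Female athymic NCr-nu mice carried subcutaneous NCI-H460 human lung tumor xenografts. Paclitaxel was given IV at 18 or 24 mg/kg every other day for four doses. Animals were followed for 48 days after tumor implantation, with individual body weights and mortality recorded alongside tumor weights.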

[10] = Drug absorption in fed Beagle dog plasma at 6 mg/kg, po measured upto 24 hrs in presence of 3 mg/kg encequidar by LC-MS/MS analysis; assay type: ADME, organism-based, Canis lupus familiaris; conditions: in vivo
[11] = system: MDA-MB-231; test: Antitumor activity against human MDA-MB-231 cells xenografted in athymic nude mouse assessed as reduction in tumor growth at 40 mg/kg, po administered every other day for 4 doses in presence 16 mg/kg encequidar and monitored for 70 to 82 days; assay type: functional, organism-based; conditions: time 70-82 day
[12] = Toxicity in athymic nude mouse xenografted with human NCI-H460 cells assessed as reduction in body weight at 18 to 24 mg/kg, iv administered every other day for 4 doses monitored for 48 days; assay type: organism-based; conditions: in vivo, 1152 h, dose 18-24 mg/kg, time 48 day; summary of the method: as §1
[13] = system: HT-29; test: Antitumor activity against human HT-29 cells xenografted in athymic nude mouse assessed as reduction in tumor growth at 40 mg/kg, po in presence of 20 mg/kg encequidar; assay type: functional; parameters: scale not given: the % may be the effect or the level left
[14] = AUClast in Sprague-Dawley rat at 6 mg/kg, iv measured upto 24 hrs by LC-MS/MS analysis; assay type: ADME, organism-based; parameters: route intravenous, dose 6 mg/kg, time <=24; conditions: in vivo
[15] = Drug excretion in Sprague-Dawley rat bile at 20 mg/kg, po in presence of 10 mg/kg encequidar; assay type: ADME, organism-based; conditions: in vivo
[16] = Tmax in Sprague-Dawley rat at 6 mg/kg, iv measured upto 24 hrs by LC-MS/MS analysis; assay type: ADME, organism-based; conditions: in vivo
[17] = Ratio of drug concentration in BALB/c mouse liver to plasma at 20 mg/kg, po measured upto 24 hrs in presence of 10 mg/kg encequidar by LC-MS/MS analysis; assay type: ADME, organism-based
[18] = Toxicity in athymic nude mouse xenografted with human NCI-H460 cells assessed as mortality at 30 to 50 mg/kg, po administered every other day for 4 doses in presence of 12 to 20 mg/kg encequidar and monitored for 48 days; assay type: organism-based; conditions: in vivo, 1152 h, dose 30-50 mg/kg, time 48 day
[19] = Clearance in Sprague-Dawley rat at 6 mg/kg, iv measured upto 24 hrs by LC-MS/MS analysis; assay type: ADME, organism-based; conditions: in vivo
[20] = Toxicity in athymic nude mouse xenografted with human NCI-H460 cells assessed as reduction in body weight at 30 to 50 mg/kg, po administered every other day for 4 doses in presence of 12 to 20 mg/kg encequidar and monitored for 48 days; assay type: organism-based; conditions: in vivo, 1152 h, dose 30-50 mg/kg, time 48 day
[21] = Drug absorption in fed Sprague-Dawley rat at 20 mg/kg, po measured upto 24 hrs in presence of 10 mg/kg encequidar by LC-MS/MS analysis; assay type: ADME, organism-based; conditions: in vivo
[22] = in vivo; conditions: Sprague-Dawley, rat, po, 20 mg/kg
[23] = system: NCI-H460; test: Antitumor activity against human NCI-H460 cells xenografted in athymic nude mouse assessed as median tumor growth delay at 24 mg/kg, iv administered every other day for 4 doses and monitored for 48 days; assay type: functional; conditions: time 48 day
Summary of the method: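 Female athymic NCr-nu mice carried subcutaneous NCI-H460 xenografts. […] Tumor weights and body weights were followed for 48 days after implantation. Read-out was median tumor growth delay.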

IC50 [6]: 53 nM | IC50 [7]: > 100 µM | Cmax [8]: 22.5 ng/mL
SMILES: COc1cc2c(cc1OC)CN(CCc1ccc(-n3nnc(-c4cc(OC)c(OC)cc4NC(=O)c4cc(=O)c5ccccc5o4)n3)cc1)CC2
inhibition (INH) [1]: < 50% | Activity [2]: Toxic | Activity [3]: Non-Toxic | Activity [4]: Non-Toxic | Activity [5]: Non-Toxic

SMILES: CC(=O)O[C@H]1C(=O)[C@@]2(C)[C@H]([C@H](OC(=O)c3ccccc3)[C@]3(O)C[C@H](OC(=O)[C@H](O)[C@@H](NC(=O)c4ccccc4)c4ccccc4)C(C)=C1C3(C)C)[C@]1(OC(C)=O)CO[C@@H]1C[C@@H]2O [PACLITAXEL]
Activity [9]: Non-Toxic | Drug absorption [10]: Not Active | Activity [11]: Active | Activity [12]: Toxic | Activity [13]: 94% | AUC(0-t) at 24 h [14]: 2730 ng·h/mL | Drug excretion [15]: Metabolite_Detected | Tmax [16]: 4.8 min | Kp at 24 h [17]: > 1 | Activity [18]: Non-Toxic | clearance [19]: 35 mL/min | Activity [20]: Toxic | Drug absorption [21]: Not Active | half-life at 24 h [22]: 408 min | Time [23]: 16.3 days
